Source: ChEMBL document CHEMBL4828745, “Discovery and Structure-Activity Relationships of Quinazolinone-2-carboxamide Derivatives as Novel Orally Efficacious Antimalarials” (J Med Chem, 2021)
Converted amounts (≈) assume the structure as drawn.

What was measured:
[1] = Cytotoxicity against human HEK293 cells assessed as cell viability incubated for 72 hrs by Alamar blue assay; format: cell-based
In short: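 HEK293 cells handled with the same incubation, compound addition and timing as the 72 h parasite assay. Alamar Blue, diluted in growth medium, was incubated 4 h at 37 °C/5% CO2, then 20 h at room temperature before plate read.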

Plasmodium falciparum = assay: Antiplasmodial activity against Plasmodium falciparum 3D7 infected in human erythrocyte assessed as intraerythrocytic growth inhibition incubated for 72 hrs by DAPI-staining based imaging analysis; format: functional, organism-based; settings: 3D7, 72 h
In short: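 P. falciparum 3D7 cultured in RPMI1640 with hypoxanthine, HEPES, 2.5 mg/mL AlbuMAX II and 5% human serum. Sorbitol-synchronized rings exposed 72 h at 37 °C under 5% CO2/5% O2, then DAPI-stained with saponin/Triton X-100 for 8 h in the dark. High-content imaging with spot detection. Duplicate points. Reference antimalarials run in each assay.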

[2] = Intrinsic clearance in rat liver microsomes at […] by LC-MS/MS analysis; format: ADME, Microsome
In short: (§1)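 Liver microsomes (human, mouse or rat) at 0.4 mg/mL protein, 37 °C, with an NADPH-regenerating system. Compound at 0.25 or 0.5 μM. Acetonitrile/diazepam quench, LC-MS quantitation. CLint from the first-order degradation rate constant.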

[3] = Intrinsic clearance in mouse liver microsomes at […] by LC-MS/MS analysis; format: ADME, Microsome; in short: as §1
[4] = Apparent permeability of the compound from apical to basolateral side in human Caco-2 cells at 20 uM measured after 120 mins by LC-MS analysis; format: ADME, cell-based
In short: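 Caco-2 monolayers, apical-to-basolateral direction, in pH 7.4 HBSS with 20 mM HEPES on both sides. Donor at nominal 20 μM, 0.1% DMSO final. Flux followed over 120 min. Quantified by LC-MS with mass balance to derive Papp.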

[5] = Kinetic solubility of the compound in pH 6.5 phosphate buffer by nephelometry; format: physicochemical; settings: read-out: Kinetic_solubility
In short: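 DMSO stock spiked into pH 6.5 phosphate buffer (1% DMSO final). After 30 min, solubility range estimated by nephelometry.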

[6] = Intrinsic clearance in human liver microsomes at […] by LC-MS/MS analysis; format: ADME, Microsome; in short: as §1

Row | SMILES | CC50 at 72 h [1] [µM] | IC50 (Plasmodium falciparum) [µM] | CLH [2] [uL/ml.millig] | CLH [3] [uL/ml.millig] | Papp A→B at 2 h, 20 µM [4] [×10⁻⁶ cm/s] | solubility kinetic [5] [µg/mL] | CLH [6] [uL/ml.millig]
1 | CCc1cccc(CNC(=O)c2nc3ccc(F)c(OCCc4ccc(C(=O)O)cc4)c3c(=O)[nH]2)c1 | > 20 | 0.42 | 485 | 69 | 44 | 12.5 (≈ 25.5 µM) | –
2 | COc1cccc(CNC(=O)c2nc3ccc(F)c(OCCc4ccccc4)c3c(=O)[nH]2)c1 | > 20 | > 20 | – | – | – | – | –
3 | CC(C)c1cccc(CNC(=O)c2nc3ccc(F)c(OCCc4ccc(C(=O)O)cc4)c3c(=O)[nH]2)c1 | > 20 | 1.16 | – | – | – | – | –
4 | CCc1cccc(CN(C)C(=O)c2nc3ccc(F)c(OCCc4ccc(C(=O)O)cc4)c3c(=O)[nH]2)c1 | > 20 | > 20 | – | – | – | – | –
5 | CCc1cccc(NC(=O)c2nc3ccc(F)c(OCCc4ccc(C(=O)O)cc4)c3c(=O)[nH]2)c1 | > 20 | 3.19 | – | – | – | – | –
6 | CCc1cccc(CNC(=O)c2nc3ccc(F)c(COCc4ccc(C(=O)O)cc4)c3c(=O)[nH]2)c1 | > 20 | 4.46 | – | – | – | – | –
7 | CCc1cccc(CNC(=O)c2nc3cccc(COCc4ccc(C(N)=O)cc4)c3c(=O)[nH]2)c1 | > 20 | 0.31 | 636 | – | – | < 3.1 | 83
8 | CCc1cccc(CNC(=O)c2nc3cc(COCc4ccc(C(=O)O)cc4)ccc3c(=O)[nH]2)c1 | > 20 | > 20 | – | – | – | – | –
9 | CCc1cccc(CNC(=O)c2nc3ccc(Br)c(COCc4ccc(C(=O)O)cc4)c3c(=O)[nH]2)c1 | > 20 | > 20 | – | – | – | – | –
10 | CCc1cccc(CNC(=O)c2nc3ccc(F)c(COc4ccc(CC(=O)O)cc4)c3c(=O)[nH]2)c1 | > 20 | > 20 | – | – | – | – | –
11 | O=C(O)c1ccc(COCc2cccc3nc(C(=O)NCc4ccccc4)[nH]c(=O)c23)cc1 | > 20 | 0.28 | – | – | – | – | –
12 | CCc1cccc(CNC(=O)c2nc3c(OC)ccc(COCc4ccc(C(=O)O)cc4)c3c(=O)[nH]2)c1 | > 20 | 1.89 | – | – | – | – | –
13 | CCc1cccc(CNC(=O)c2nc3c(Cl)ccc(COCc4ccc(C(=O)O)cc4)c3c(=O)[nH]2)c1 | > 20 | 0.16 | – | – | – | – | –
14 | CCc1cccc(CNC(=O)c2nc3cccc(CSCc4ccc(C(=O)O)cc4)c3c(=O)[nH]2)c1 | > 20 | 5.54 | – | – | – | – | –
15 | CCc1cccc(CNC(=O)c2nc3cccc(COCc4cccc(C(=O)O)c4)c3c(=O)[nH]2)c1 | > 20 | 1.58 | – | – | – | – | –
16 | O=C(O)c1ccc(CCOc2c(F)ccc3nc(C(=O)NCc4cccc(OCC5CC5)c4)[nH]c(=O)c23)cc1 | > 20 | 1.67 | – | – | – | – | –
17 | CCc1ccccc1CNC(=O)c1nc2ccc(F)c(OCCc3ccc(C(=O)O)cc3)c2c(=O)[nH]1 | > 20 | > 20 | – | – | – | – | –
18 | CCc1ccc(CNC(=O)c2nc3ccc(F)c(OCCc4ccc(C(=O)O)cc4)c3c(=O)[nH]2)cc1 | > 20 | 1.16 | – | – | – | – | –
19 | CCc1cccc(CNC(=O)c2nc3c(COCc4ccc(C(=O)O)cc4)cccc3c(=O)[nH]2)c1 | > 20 | > 20 | – | – | – | – | –
20 | CCc1ccnc(CNC(=O)c2nc3cccc(COCc4ccc(C(=O)O)cc4)c3c(=O)[nH]2)c1 | > 20 | 0.89 | – | – | – | – | –
21 | CCNC(=O)c1ccc(CCOc2c(F)ccc3nc(C(=O)NCc4cccc(CC)c4)[nH]c(=O)c23)cc1 | > 20 | > 20 | – | – | – | – | –
22 | Cc1cc(CNC(=O)c2nc3ccc(F)c(OCCc4ccc(C(=O)O)cc4)c3c(=O)[nH]2)ccc1F | > 20 | 0.59 | – | – | – | – | –

Row | SMILES | CC50 at 72 h [1] [µM] | IC50 (Plasmodium falciparum) [µM] | CLH [2] [uL/ml.millig] | CLH [3] [uL/ml.millig] | Papp A→B at 2 h, 20 µM [4] [×10⁻⁶ cm/s] | solubility kinetic [5] [µg/mL] | CLH [6] [uL/ml.millig]
23 | O=C(O)c1ccc(CCOc2c(F)ccc3nc(C(=O)NCc4ccccc4)[nH]c(=O)c23)cc1 | > 20 | 3.67 | 123 | 12 | 16 | 6.3 (≈ 13.7 µM) | 7
24 | COc1cccc(CNC(=O)c2nc3ccc(F)c(OCCc4ccc(N)cc4)c3c(=O)[nH]2)c1 | > 20 | > 20 | – | – | – | – | –
25 | CCc1cncc(CNC(=O)c2nc3cccc(COCc4ccc(C(=O)O)cc4)c3c(=O)[nH]2)c1 | > 20 | 0.55 | 78 | – | – | 1.6 (≈ 3.39 µM) | 13
26 | CCc1cccc(CNC(=O)c2nc3cccc(COc4ccc(CC(=O)O)cc4)c3c(=O)[nH]2)c1 | > 20 | > 20 | – | – | – | – | –
27 | CCc1cccc(CNC(=O)c2nc3cccc(COc4ccc(C(=O)O)cc4)c3c(=O)[nH]2)c1 | > 20 | > 20 | – | – | – | – | –
28 | O=C(O)c1ccc(COCc2cccc3nc(C(=O)NCc4cccc(C(F)(F)F)c4)[nH]c(=O)c23)cc1 | > 20 | 0.41 | 42 | – | – | – | 7
29 | CCc1cccc(C(C)NC(=O)c2nc3ccc(F)c(OCCc4ccc(C(=O)O)cc4)c3c(=O)[nH]2)c1 (stereo not drawn) | > 20 | 5.13 | – | – | – | – | –
30 | O=C(O)c1ccc(CCOc2c(F)ccc3nc(C(=O)NCC4CCCCC4)[nH]c(=O)c23)cc1 | > 20 | > 20 | 740 | 62 | 32 | < 1.6 | 7
31 | CCc1cccc(CNC(=O)c2nc3ccc(COCc4ccc(C(=O)O)cc4)cc3c(=O)[nH]2)c1 | > 20 | 1.62 | – | – | – | – | –
32 | CCc1cccc(CNC(=O)c2nc3ccc(OC)c(COCc4ccc(C(=O)O)cc4)c3c(=O)[nH]2)c1 | > 20 | > 20 | – | – | – | – | –
33 | CCc1cccc(CNC(=O)c2nc3cccc(CN(C)Cc4ccc(C(=O)O)cc4)c3c(=O)[nH]2)c1 | > 20 | 1.15 | – | – | – | – | –
34 | CCc1cccc(CNC(=O)c2nc3ccc(Cl)c(COCc4ccc(C(=O)O)cc4)c3c(=O)[nH]2)c1 | > 20 | > 20 | – | – | – | – | –
35 | CCc1ccc(CNC(=O)c2nc3cccc(COCc4ccc(C(=O)O)cc4)c3c(=O)[nH]2)cc1 | > 20 | 0.073 | – | – | – | – | –
36 | COc1cccc(CNC(=O)c2nc3cccc(COCc4ccc(C(=O)O)cc4)c3c(=O)[nH]2)c1 | > 20 | 0.18 | – | – | – | – | –
37 | CCc1cccc(CNC(=O)c2nc3ccc(F)c(COc4ccc(C(=O)O)cc4)c3c(=O)[nH]2)c1 | > 20 | 6.97 | – | – | – | – | –
38 | COc1cc(CNC(=O)c2nc3ccc(F)c(OCCc4ccc(C(=O)O)cc4)c3c(=O)[nH]2)ccc1F | > 20 | 1.9 | – | – | – | – | –
39 | COc1cccc(CNC(=O)c2nc3ccc(F)c(OCCc4ccc(C(=O)O)cc4)c3c(=O)[nH]2)c1 | > 20 | 2.38 | – | – | – | – | –
40 | CCc1cccc(CNC(=O)c2nc3c(F)ccc(COCc4ccc(C(=O)O)cc4)c3c(=O)[nH]2)c1 | > 20 | 0.054 | – | – | – | – | –
41 | O=C(O)c1ccc(CCOc2c(F)ccc3nc(C(=O)NCc4cccc(C5CC5)c4)[nH]c(=O)c23)cc1 | > 20 | 4.76 | – | – | – | – | –
42 | CCc1cccc(C(C)NC(=O)c2nc3cccc(COCc4ccc(C(=O)O)cc4)c3c(=O)[nH]2)c1 (stereo not drawn) | > 20 | 5.94 | – | – | – | – | –
43 | CCc1cccc(CNC(=O)c2nc3ccc(F)c(OCCc4ccc(C(N)=O)cc4)c3c(=O)[nH]2)c1 | > 20 | > 20 | – | – | – | – | –
